Bioassay records as filed in PubChem BioAssay.
Shown are actives, neighbours in structure and some others; about 2.9% of the full set was active somewhere.
Vif imaging = inhibitors of HIV Vif; actives 0.35% (n = 340,000); HEK293T cells, Vif self-association by quenched fluorescence, imaging, 24 h; inhibition, % at 7.49 µM; AID 602346; in the data active = inhibition above about 50%, passing the limit was not always enough; inconclusive = no clear call, values can overlap the other calls; inactive = below about 31%
PglD inh = blocks C. jejuni PglD acetyltransferase activity. AID 602405. actives 0.098% (n = 360,000). inhibition, % at 12.5 µM. purified PglD enzyme, DTNB colorimetric CoA detection; in the data active = inhibition above about 16%, passing the limit was not always enough; inconclusive = no clear call, values can overlap the other calls
Cneo AK release = causes C. neoformans cell lysis | lysis activity, % at 15 µM | adenylate kinase release luminescence, 4 h; normalised: neutral wells 0, clomiphene wells 100 | actives 0.2% (n = 360,000);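 active = mean lysis activity across replicates of at least 80%, whatever share of replicates individually reach that level; inactive = mean lysis activity below 80%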
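Material: C. neoformans cells; Schedule: 4 h static compound exposure, 37 °C, read 1 h post-reagent; Measured by: adenylate kinase release luminescence; Read-out: signal increase indicating cell lysis; Controls: Clomiphene as positive lysis control.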
PGC1a acetyl inh = modulators of PGC1a acetylation; U2OS PGC1a acetylation, AlphaScreen anti-acetyl-lysine; with virally co-expressed GCN5 acetyltransferase; inhibition, % at 15.6 µM; actives 0.17% (n = 350,000);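 active = every replicate shows inhibition of at least 40%; inconclusive = mean inhibition at least 40% but some replicate below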
Ecoli rRNA inh = inhibitors of bacterial rRNA selective over humanized ribosomes | E. coli WT GFP vs humanized-ribosome RFP mutants, fluorescence, 24 h; active compounds read low; DMSO median 0, no signal -100 | GFP signal change (wild-type ribosome), % (test concentration not listed) | actives 1.6% (n = 350,000) | AID 720706;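 active = significant combined selectivity score with lowered wild-type GFP, culture density cut under 30%, mutant RFP and density less affected; inactive = any of these conditions unmet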
FGF22 binding = FGF22 (human) thermal shift binding | Q9HCT0 | recombinant FGF22 thermal shift, SYPRO orange fluorescence; percent of sucrose octasulfate shift, DMSO zero | activity (Tm shift, normalised), % at 9.99 µM | actives 1.5% (n = 340,000) | AID 651658;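 active = mean Tm shift, scaled 0 neutral to 100 positive control, at about 1.3% or above, every replicate too, limit read from the data; inconclusive = no clear call, values can overlap the other calls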
Target sequence (Q9HCT0 whole entry, looked up): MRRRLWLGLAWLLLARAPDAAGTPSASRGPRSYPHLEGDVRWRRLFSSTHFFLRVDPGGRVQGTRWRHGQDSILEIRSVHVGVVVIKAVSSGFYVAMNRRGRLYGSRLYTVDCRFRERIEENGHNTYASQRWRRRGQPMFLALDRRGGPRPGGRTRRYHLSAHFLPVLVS
HepG2 tox = kills or reduces viability of HepG2 cells | activity change, negative = cytotoxicity, unspecified at 26 µM | 30 tested, under 10 active | shares compounds with Ecoli rRNA inh | ATP luminescence, 72 h;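 active = compounds whose fitted half-maximal signal-loss concentration is at most twice their highest valid dose; inconclusive = flat curve with 30 to 70% signal loss, or poor fit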
AID977621 = wild-type E. coli growth inhibition versus H69 humanized strain – H69 mutant RFP, wild-type GFP, cherry-pick, dose response | shares compounds with Ecoli rRNA inh | fluorescence, 24 h | activity change, negative = inhibition at 50 µM | 1,900 tested, under 10 active;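 active = Wild-type ribosome reporter drop at least double the humanized mutant ribosome reporter drop, growth loss under a set limit; inconclusive = no clear call, values can overlap the other calls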;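 also: wild-type GFP and H69 mutant RFP strains grown together 50/50 in each well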
AID977628 = growth of wild-type and h24-humanized E. coli strains – h24 mutant RFP vs wild-type GFP, cherry-pick, dose response; shares compounds with Ecoli rRNA inh; 1,900 tested, under 10 active; E. coli WT GFP strain growth, fluorescence, 24 h; activity change, negative = inhibition at 50 µM;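 active = compound lowering the normal-ribosome reporter at least twice as much as the humanized-ribosome reporter, growth loss under a set limit; inconclusive = no clear call, values can overlap the other calls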;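 also: wild-type GFP and h24 humanized RFP strains co-cultured 1 to 1 per well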
Each line names hits and unclear results; the compound was inactive in the other large screens (follow-up assays come after a bar, where shown).

CO[C@H]1CN(C)C(=O)c2ccc(NS(C)(=O)=O)cc2OC[C@@H](C)N(CC2CCOCC2)C[C@H]1C	none (no result: Vif imaging)
Cc1noc(C)c1S(=O)(=O)Nc1ccc2c(c1)CC(=O)N([C@H](C)CO)C[C@H](C)[C@H](CN(C)S(C)(=O)=O)O2	none (no result: Vif imaging)
COC(=O)c1cc(-c2ccc(Cl)cc2)n[nH]1	none (no result: PglD inh, Cneo AK release)
CCCN1C(=O)C(O)(c2c(C)[nH]c3ccccc23)c2ccccc21 (stereo not given)	Ecoli rRNA inh -18.3 | AID977621 inactive | AID977628 inactive
CCCC#Cc1ccc2c(c1)[C@H]1[C@H](CCN1S(=O)(=O)c1ccc(F)cc1)[C@@H](CO)N2	none (no result: Vif imaging, PglD inh, Cneo AK release, PGC1a acetyl inh, FGF22 binding)
CSc1ccccc1NC(=O)CN(c1cccc(C)c1)S(C)(=O)=O	Ecoli rRNA inh -20 (no result: Vif imaging, PglD inh, Cneo AK release) | AID977621 inactive
C[C@@H]1CN(C)C(=O)c2cc(N(C)C)ccc2O[C@@H]1CN(C)S(C)(=O)=O	none (no result: Vif imaging, PglD inh, Cneo AK release, PGC1a acetyl inh, FGF22 binding)
COC(=O)c1ccc(OCC(=O)c2ccccc2OC)cc1	Ecoli rRNA inh -23.4 (no result: FGF22 binding) | AID977621 inactive | AID977628 inactive
C=C(C)Cn1c(=O)c2c(nc3n2CC(C)CN3Cc2ccccc2)n(C)c1=O (stereo not given)	Ecoli rRNA inh -24 | AID977621 inactive | AID977628 inconclusive
O=C1c2ccccc2NC(c2cccc(F)c2)N1Cc1ccco1 (stereo not given)	Ecoli rRNA inh -33 | AID977621 inactive | AID977628 inactive
O=C(N[C@H]1CC[C@H](CCNS(=O)(=O)c2cccc(Cl)c2)O[C@@H]1CO)c1ccc(F)cc1	none (no result: Vif imaging)
C[C@H]1CN([C@@H](C)CO)C(=O)c2cc(NC(=O)Nc3cccc4ccccc34)ccc2O[C@H]1CN(C)S(=O)(=O)c1ccccc1	none (no result: Vif imaging)
CCOc1ccc2oc(C(=O)NC3CCN(Cc4ccccc4)CC3)c(C)c2c1	Ecoli rRNA inh -23 | AID977621 inactive
CC1CCCN(C(=S)SCC(=O)c2cc(Br)cc(Br)c2O)C1 (stereo not given)	none (no result: PglD inh, Cneo AK release, Ecoli rRNA inh, FGF22 binding)
O=S(=O)(Cc1ccc(Cl)cc1)N1CCN(Cc2ccc3c(c2)OCO3)CC1	Ecoli rRNA inh -20 | AID977621 inactive | AID977628 inconclusive
Fc1ccc2nc(C3CCN(Cc4nc(CC5CC5)no4)CC3)[nH]c2c1	none (no result: PglD inh, Cneo AK release)
C[C@H]1CN([C@@H](C)CO)C(=O)Cc2cc(NS(=O)(=O)c3cccs3)ccc2O[C@@H]1CN(C)Cc1ccc2c(c1)OCO2	none (no result: Vif imaging)
COc1ccc(C2CC(=O)CCN2S(=O)(=O)c2ccc(C)cc2)cc1 (stereo not given)	Ecoli rRNA inh -22 | AID977621 inactive | AID977628 inconclusive
O=C(Nc1ccncc1)c1ccc(S(=O)(=O)Nc2ccccc2)cc1	Ecoli rRNA inh -23 (no result: PglD inh, Cneo AK release) | AID977621 inactive | AID977628 inconclusive
COc1cccc(NC(=O)COC(=O)Cc2ccccc2[N+](=O)[O-])c1	Ecoli rRNA inh -17 | AID977628 inconclusive
C[C@@H]1CCCCO[C@@H](CN(C)C)[C@@H](C)CN([C@@H](C)CO)C(=O)c2cc(NS(=O)(=O)c3cccs3)ccc2O1	none (no result: Vif imaging)
COc1cccc2c1Oc1cc([N+](=O)[O-])cc(N(C)C(C)=O)c1C=C2	Ecoli rRNA inh -17.3 | AID977628 inconclusive
CC(C)Sc1sc(C(=O)O)c(-c2ccc(Cl)cc2)c1C#N	Ecoli rRNA inh -43 (no result: PglD inh, Cneo AK release, PGC1a acetyl inh) | AID977621 inactive
O=C(Cc1ccc(Br)cc1)Nc1cccc(-c2cn3c(n2)SCC3)c1	Ecoli rRNA inh -21 (no result: PglD inh, Cneo AK release) | AID977621 inactive | AID977628 inactive
Fc1ccccc1C1CCN(Cc2nc(CC3CC3)no2)C1 (stereo not given)	Ecoli rRNA inh -18.3 (no result: PglD inh, Cneo AK release) | AID977621 inactive | AID977628 inactive
COc1ccc(-c2csc(C)n2)cc1Br	Ecoli rRNA inh -29.4 | AID977621 inactive | AID977628 inactive
COc1ccc2[nH]c3c(=O)n(CCCCC(=O)NCCC(C)C)c(=S)[nH]c3c2c1	Ecoli rRNA inh -24.9 (no result: PglD inh, Cneo AK release) | HepG2 tox inactive
CO[C@@H]1CN(C)C(=O)c2cc(NC(C)=O)ccc2OC[C@H](C)N(Cc2nccs2)C[C@@H]1C	none (no result: Vif imaging)
COc1ccc(NC(=O)Nc2ccc3c(c2)CC(=O)N([C@H](C)CO)C[C@H](C)[C@H](CN(C)S(=O)(=O)c2ccc(F)cc2)O3)cc1	none (no result: Vif imaging)
Cc1ccc(S(=O)(=O)NCc2c(-c3ccccc3)noc2C)cc1	Ecoli rRNA inh -23 (no result: PglD inh, Cneo AK release, PGC1a acetyl inh) | AID977621 inactive | AID977628 inactive
C[C@H](CO)N1C[C@H](C)[C@H](CN(C)S(=O)(=O)c2ccccc2)Oc2ccc(NC(=O)Nc3cccc4ccccc34)cc2C1=O	none (no result: Vif imaging)
Cc1ccnc(Nc2nc(-c3ccc(Cl)cc3)cs2)c1	none (no result: PGC1a acetyl inh)
C[C@H](CO)N1C[C@H](C)[C@H](CN(C)C(=O)CCCN(C)C)OCCCC[C@H](C)Oc2ccc(NC(=O)Nc3cccc4ccccc34)cc2C1=O	none (no result: Vif imaging) | AID977621 inactive | AID977628 inconclusive
C[C@@H]1CN([C@@H](C)CO)C(=O)Cc2cc(NS(=O)(=O)c3cccs3)ccc2O[C@H]1CN(C)Cc1ccncc1	none (no result: Vif imaging)
COc1cccc(-c2ccc(NC(=O)C3CCCN(Cc4cnn(C(C)C)c4)C3)cc2)c1 (stereo not given)	Ecoli rRNA inh -24.2 | AID977628 inactive
Cn1ccc2cc(-c3ccc4ncnc(NCc5cccs5)c4c3)ccc21	Ecoli rRNA inh -23.6 | AID977621 inconclusive | AID977628 inactive
COc1ccc(CN(C)C[C@@H]2OCCCC[C@@H](C)Oc3ccc(NC(=O)CCCN(C)C)cc3C(=O)N([C@@H](C)CO)C[C@@H]2C)cc1	none (no result: Vif imaging, PglD inh, Cneo AK release)
CC(=O)c1ccc(NC(=O)c2ccc([N+](=O)[O-])o2)cc1	Ecoli rRNA inh -15 | AID977628 inactive
O=C(C[C@H]1CC[C@H]2[C@@H](COC[C@@H](O)CN2C(=O)c2cnccn2)O1)NCc1ccc(Oc2ccccc2)cc1	none (no result: Vif imaging)
Cc1ccc(NC(=S)NCCc2ccc(F)cc2)c(C)c1	none (no result: Ecoli rRNA inh, FGF22 binding)
CC1c2[nH]c3ccccc3c2CCN1S(C)(=O)=O (stereo not given)	none (no result: Ecoli rRNA inh, FGF22 binding)
O=C(Nc1nnc(S(=O)(=O)N2CCCCCC2)s1)c1ccccc1Br	none
C[C@@H]1CN([C@@H](C)CO)C(=O)c2cc(NC(=O)Nc3cccc4ccccc34)ccc2O[C@@H](C)CCCCO[C@H]1CN(C)C(=O)CCCN(C)C	none (no result: Vif imaging) | AID977628 inconclusive
